Assays:
Format in all cases: in vitro ADME
[1] = system: Phase II conjugative enzymes; experiment: Phase II conjugation reactions; conditions: rat enzymes (printed: rat microsomes)
Procedure, shortened: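 Three rat liver S9 incubations in pH 7.4 phosphate at 37 °C, each with test compound 100 μM and MgCl2 1 mM. Glucuronidation used 2 mg/mL S9 activated with alamethicin on ice 15 min, plus UDPGA 5 mM. Sulfation used 2 mg/mL S9 plus PAPS 0.2 mM. Glutathione conjugation used 10 mg/mL S9 plus glutathione 0.2 mM. Parent loss by LC-MS/MS over 120 min.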

[2] = system: glutathione-S-transferases (GSTs); experiment: Glutathione conjugation in rat liver S9; conditions: rat enzymes
Procedure, shortened: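 Rat liver S9 (10 mg/mL) in 0.1 M potassium phosphate, pH 7.4, with test compound 100 μM and MgCl2 1 mM (final), preincubated 5 min at 37 °C. Reaction started with glutathione 0.2 mM final. Controls: acetaminophen as positive, no-glutathione as negative. Samples taken over 0–120 min, quenched in cold methanol with internal standard. Parent measured by HILIC LC-MS/MS; % intact at 120 min vs time zero, mean ± %CV.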

[3] = system: sulfotransferases (SULTs); experiment: Sulfoconjugation in rat liver S9 with PAPS; conditions: rat liver S9, 2 h
Procedure, shortened: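 Sulfotransferase reaction in rat liver S9 (2 mg/mL), 0.1 M potassium phosphate pH 7.4, with 1 mM MgCl2 and test compound at 100 μM final. After 5 min preincubation at 37 °C, PAPS was added to 0.2 mM. Controls: 7-hydroxycoumarin as positive, PAPS-free as negative. Aliquots to 120 min stopped with ice-cold methanol plus internal standard. LC-MS/MS of parent; percent intact relative to time zero.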

[4] = system: uridine glucuronosyl transferases (UGTs); experiment: Glucuronide conjugation in human liver S9 with UDPGA; conditions: human liver S9 + UDP glucuronic acid, 2 h
[5] = system: uridine glucuronosyl transferases (UGTs); experiment: Glucuronide conjugation in rat liver S9 with UDPGA; conditions: rat liver S9 + UDP glucuronic acid, 2 h

SMILES	stability towards Phase II conjugative enzymes (in words) [1]	formation of glutathione conjugates (in words) [2]	other results
CN[C@@H]1[C@H](O)[C@H](NC)[C@H]2O[C@]3(O)[C@H](O[C@@H]2[C@H]1O)O[C@H](C)C[C@H]3NC(=O)Cc1ccc(F)cn1 [Compound 1445]	complete stability	–	–
CN[C@@H]1[C@H](O)[C@H](NC)[C@H]2O[C@]3(O)[C@H](O[C@@H]2[C@H]1O)O[C@H](C)C[C@H]3NC(=O)Cc1cc(Cl)ccn1 [Compound 1544]	–	formed glutathione conjugates	–
CN[C@@H]1[C@H](O)[C@H](NC)[C@H]2O[C@]3(O)[C@H](O[C@@H]2[C@H]1O)O[C@H](C)C[C@H]3NC(=O)Cc1ccc(Cl)cn1 [Compound 1599]	complete stability	–	–
CN[C@@H]1[C@H](O)[C@H](NC)[C@H]2O[C@]3(O)[C@H](O[C@@H]2[C@H]1O)O[C@H](C)C[C@H]3NC(=O)Cc1cc(Cl)c(F)cn1 [Compound 1661]	complete stability	–	–
CN[C@@H]1[C@H](O)[C@H](NC)[C@H]2O[C@]3(O)[C@H](O[C@@H]2[C@H]1O)O[C@H](C)C[C@H]3NC(=O)Cc1cc(Cl)c(C)cn1 [Compound 1666]	–	formed glutathione conjugates	sulfoconjugation (in words) [3]: no metabolism
CN[C@@H]1[C@H](O)[C@H](NC)[C@H]2O[C@]3(O)[C@H](O[C@@H]2[C@H]1O)O[C@H](C)C[C@H]3NC(=O)Cc1ccc(O)cn1 [Compound 1810]	complete stability	–	% parent compound remaining intact [4]: above 93%; % parent compound remaining intact [5]: above 93%
CN[C@@H]1[C@H](O)[C@H](NC)[C@H]2O[C@]3(O)[C@H](O[C@@H]2[C@H]1O)O[C@H](C)C[C@H]3NC(=O)Cc1cc(Cl)c(OC)cn1 [Compound 1878]	–	formed glutathione conjugates	–

Reference: PMC4814158 (MedChemComm, 2015)
